The list is not random: actives were taken first. Their share in the collection is about 1.4%.
HKDC1 inh: inhibitors of human hexokinase HKDC1. Q2TB90. recombinant HKDC1, G6PDH/diaphorase resazurin coupled fluorescence. inhibition, % at 20 µM. 340,000 tested, 0.16% active. AID 493160;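 active = inhibition above about 35% when tested at 20 µM, limit read from the data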;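 note: plate controls were DMSO wells with enzyme for no effect and DMSO wells lacking enzyme for full effect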
Target sequence (Q2TB90 whole entry, looked up): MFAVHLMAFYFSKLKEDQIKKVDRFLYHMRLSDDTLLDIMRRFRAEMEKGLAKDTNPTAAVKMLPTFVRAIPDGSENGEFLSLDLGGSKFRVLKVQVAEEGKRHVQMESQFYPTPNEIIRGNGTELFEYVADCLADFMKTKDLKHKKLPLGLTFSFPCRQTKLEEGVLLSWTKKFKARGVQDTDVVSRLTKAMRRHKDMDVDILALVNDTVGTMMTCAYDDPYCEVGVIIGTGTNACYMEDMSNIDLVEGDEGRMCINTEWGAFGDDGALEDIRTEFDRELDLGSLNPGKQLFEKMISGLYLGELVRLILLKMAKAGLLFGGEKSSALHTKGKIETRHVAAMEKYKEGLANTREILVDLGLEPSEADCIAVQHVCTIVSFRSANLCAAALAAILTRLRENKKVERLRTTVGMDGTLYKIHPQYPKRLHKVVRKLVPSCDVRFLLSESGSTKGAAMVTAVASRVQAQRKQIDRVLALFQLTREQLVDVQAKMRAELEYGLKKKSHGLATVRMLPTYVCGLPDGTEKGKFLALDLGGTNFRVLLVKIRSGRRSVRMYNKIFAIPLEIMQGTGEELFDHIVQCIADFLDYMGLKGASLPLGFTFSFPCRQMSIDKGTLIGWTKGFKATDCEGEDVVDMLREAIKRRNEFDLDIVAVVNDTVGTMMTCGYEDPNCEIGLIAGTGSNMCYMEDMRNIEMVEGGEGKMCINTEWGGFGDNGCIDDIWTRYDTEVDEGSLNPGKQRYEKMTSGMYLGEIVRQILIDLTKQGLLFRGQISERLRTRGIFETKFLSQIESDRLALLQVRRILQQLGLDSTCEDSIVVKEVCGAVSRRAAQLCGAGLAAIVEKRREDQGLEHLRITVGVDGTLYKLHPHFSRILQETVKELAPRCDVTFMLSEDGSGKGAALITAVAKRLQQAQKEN
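Material – in-house recombinant HK5 (HKDC1) enzyme · Quantity – HKDC1 at 5 µg/mL · Buffer or medium – pH 8.0 Tris buffer with 10 mM MgCl2 · Reagent – glucose with 1 mM ATP · Dosing – single 20 µM dose · Times – reaction time 90 min, room temperature, protected from light · Technique – resorufin fluorescence at 613 nm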
PfGluPho inh: PfG6PD (Plasmodium falciparum) enzyme inhibition; 350,000 tested, 0.78% active; PfGluPho enzyme, NADPH resazurin-diaphorase fluorescence; AID 504690; inhibition, % at 20 µM;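 active = inhibition reaching at least a set limit at 20 µM in the primary screen, cut at about 59% in these data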;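 note: 0% = DMSO wells with substrate and 100% = DMSO wells lacking glucose-6-phosphate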
A3A deaminase: blocks human APOBEC3A ssDNA deamination; 330,000 tested, 0.41% active; P31941; inhibition, % at 20 µM; recombinant A3A, FAM/TAMRA ssDNA deamination fluorescence;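 active = at least 40% inhibition at 20 µM here, with at most 30% in a related deaminase screen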;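 note: plate controls were A3A with DMSO for no effect and wells lacking A3A enzyme for full effect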
hiPSC survival: hiPSC single-cell survival enhancement; ATPlite luminescence; 100% = ROCK inhibitor wells, 0% = DMSO; survival enhancement, % at 20 µM; 360,000 tested, 0.044% active; in the data active = survival enhancement above about 18%;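 note: cells exposed to compounds for 16 hours before the ATP read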
APOBEC3G inh: APOBEC3G (human) deaminase inhibition; Q9HC16; recombinant A3G, ssDNA deamination FAM/TAMRA fluorescence; inhibition, % at 20 µM; 330,000 tested, 0.28% active; AID 493012;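 active = inhibition of at least 40% at 20 µM, with no more than 30% in the related APOBEC3A deaminase screen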;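 note: plate controls were DMSO wells with A3G for no effect and wells lacking A3G enzyme for full effect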
HKDC1 act conf2: HKDC1 (human) activation, single-dose confirmed; shares compounds with HKDC1 inh; recombinant HKDC1, G6PDH/diaphorase resazurin fluorescence; stronger effect = lower value; inhibition, % at 20 µM; 740 tested, 14% active;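 active = inhibition at or below a set negative limit, negative inhibition meaning the enzyme was activated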
Starred values were filed as active, the others as inactive; · = no result given.

SMILES	HKDC1 inh	PfGluPho inh	A3A deaminase	hiPSC survival	APOBEC3G inh	HKDC1 act conf2
CC(NC(=O)C1CCN(C(=O)Nc2ccccc2)CC1)c1ccccc1Cl (stereo not drawn)	-0.1	-16.0	-1.1	5.6	-2.4	·
COc1cccc(NC(=O)NC2CCN(CC(=O)Nc3ccccc3[N+](=O)[O-])CC2)c1	1.2	-14.2	-6.7	-0.4	-3.3	·
Cc1cc(C(=O)Nn2c(C)nc3ccccc3c2=O)ccc1[N+](=O)[O-]	-4.9	0.3	-0.6	0.0	-6.2	·
COC[C@H]1CCCN1c1ccc2c(c1)O[C@@H](COCc1ccccc1)CN([C@H](C)c1ccccc1)S2(=O)=O	·	·	·	-0.2	·	·
O=C(CNC(=O)c1ccc2c(c1)OCCO2)N/N=C/c1ccc(O)cc1O	-50.6	-17.5	-3.9	-0.8	-7.1	18.4
O=S(=O)(O)c1ccc(O)c2cc(Nc3ccccc3)ccc12	64.6*	39.2	·	-1.4	·	44.1
COC(=O)c1cc(S(=O)(=O)N2CCN(Cc3ccccc3)CC2)cn1C	-1.7	-13.4	3.9	-2.6	4.0	·
CCN(CCS(=O)(=O)c1ccc(Cl)cc1)C(=O)Nc1ccccc1	-0.3	0.2	-2.9	-0.1	-6.2	·
C#CCOCCOCCOCCNc1nc(N2CCOCC2)nc(N2CCN(C(=O)[C@H](Cc3cc4ccccc4[nH]3)n3cc([C@@H](N)C(C)CC)nn3)CC2)n1 (stereo partly drawn)	-3.2	18.6	-4.7	-2.5	-7.7	·
COc1ccccc1-c1n[nH]c(=S)n1N	6.1	5.5	-5.9	1.4	-1.9	·
CCc1ccc(S(=O)(=O)/N=C2/C=C(Sc3ncn[nH]3)C(=O)c3ccccc32)cc1	71.3*	106.7*	·	-4.0	·	73.0
O=C1Nc2ccccc2/C1=C\C(=O)c1ccccc1	3.8	20.7	-3.4	-0.6	-10.1	·
CC(C)C[C@H]1CN=C(Nc2ccccc2)N1CC1CCC(C)CC1 (stereo partly drawn)	-1.3	1.5	-1.0	-0.1	-8.2	·
Cc1ccc(C2=NNC(=Nc3ccc(F)cc3)SC2)cc1	-69.6	9.1	·	0.1	·	-80.0*
S=C(NCc1ccccn1)NN=Cc1ccccn1	-44.1	52.4	·	-3.0	·	-45.4*
O=C(NCCC(=O)N1CCCC(C(F)(F)F)C1)c1ccc(Br)cc1 (stereo not drawn)	36.2*	12.8	-3.8	-0.3	-3.2	-12.1
O=C(O)c1ccc2ncsc2c1	40.7*	4.2	-0.3	-0.5	-7.6	48.1
Cc1ccc(N2CC(c3nc4ccccc4n3C)CC2=O)cc1C (stereo not drawn)	-4.4	0.1	33.1	-2.1	9.9	·
CCc1c(C)c(C#N)c2nc3ccccc3n2c1NC	-65.6	-58.2	-0.4	-0.6	-5.6	-43.3*
COC(=O)[C@]12CCCCC=C1N(Cc1cccc3ccccc13)C(=O)[C@H](CC(=O)N1CCCC1)C2	·	·	·	0.1	·	·
Cc1nc([N+](=O)[O-])c(Br)n1CC(=O)c1ccc2ccccc2c1	45.7*	-0.2	3.4	-4.3	-0.8	40.1
CC(C(=O)N1c2ccccc2CC1C)N1CCN(S(=O)(=O)c2ccccc2F)CC1 (stereo not drawn)	-5.7	1.3	-4.9	-1.9	-9.2	·
COCc1cc(C2C(C(=O)c3ccco3)=C(O)C(=O)N2CCOCCO)ccc1O (stereo not drawn)	35.4*	5.3	-5.7	7.4	-4.1	-40.1*
CCOP(=O)(c1ccc(N(C)C)cc1)C(O)c1ccc(OC)cc1 (stereo not drawn)	56.4*	-1.7	-2.9	0.1	-6.6	-21.4
CCOC(=O)c1ccc(N=C2C(=S)N(c3ccc(C(=O)OCC)cc3)C(=N)N2/N=C/c2ccccc2)cc1	-136.4	28.8	1.7	-0.8	1.3	-33.8
SMILES	HKDC1 inh	PfGluPho inh	A3A deaminase	hiPSC survival	APOBEC3G inh	HKDC1 act conf2
O=C(NCCS(=O)(=O)N1CCN(c2ccccc2)CC1)C1CCCCC1	·	-8.6	·	5.2	·	·
Cc1ccc(C(=O)ONc2ccc(N=NC(=O)c3ccccc3O)cc2)cc1	65.0*	-29.8	-5.2	-0.3	-7.1	-2.1
O=C(O)c1cccc2cc(-c3ccccc3)oc(=O)c12	-5.8	-13.1	0.6	-0.4	-2.4	·
O=C1C=CC(=O)c2c(O)c(CO)c(CO)c(O)c21	48.5*	33.3	·	-2.5	·	39.3
O/C=c1\ccc2cccc3nc(C(F)(F)F)nc1c23	40.4*	10.4	53.0	-0.2	37.4	21.2
CSc1nc(N(C)CCO)c2sc3nc(-c4ccco4)c4c(c3c2n1)CCC4	47.0*	10.9	95.8	7.6	89.5	-18.4
N/C(=N\OC(=O)c1ccc(Cl)cc1)c1[nH]ncc1Br	-6.1	-2.2	1.5	-0.6	0.2	·
O=C1/C(=C/C=C/c2ccco2)SC(=S)N1c1ccc(O)cc1	6.3	31.5	92.6	0.9	81.4	·
COc1ccc(-c2csc(NC(=O)CSCc3c(C)noc3C)n2)cc1OC	34.8	-9.5	-4.9	2.2	-8.3	-32.6
COC(=O)[C@@]1(Cc2ccccc2)[C@H]2C(=O)N(C)C(=O)[C@H]2[C@H]2CN=C(SCc3ccccc3)N21	-1.2	-1.3	2.5	0.8	-0.6	·
O=C(O)c1cccc2cccc(-c3c4ccc(=O)c(O)c-4oc4c(O)c(O)ccc34)c12	69.5*	50.7	·	-0.6	·	35.9
COc1cccc(/C=N/N2CCOCC2)c1O	-8.9	11.1	-2.7	-2.8	-1.6	·
CC(C)c1ccc(NC(=O)CN2C(=O)NC3(CCCCCCC3)C2=O)cc1	-3.0	6.4	-0.4	2.1	-3.6	·
CC(C)C(=O)N(c1ccc2oc(=O)sc2c1)S(=O)(=O)c1cccs1	-31.3	-8.4	-6.3	2.5	-11.2	·
O=C(NCCc1ccccc1)C(c1cccs1)N(C(=O)c1csnn1)C1CC1 (stereo not drawn)	-6.5	-4.3	-3.6	1.0	-11.3	·
CN(C(=O)COc1ncnc2sccc12)c1ccccc1	1.1	-6.2	3.6	-0.1	2.0	·
O=C(C[C@H]1C/C=C\CC[C@@H](Cc2ccc(F)cc2)C(=O)O[C@H](c2ccccc2)CNC1=O)N[C@H](CO)Cc1ccccc1	-4.9	-8.7	-4.6	0.2	-9.0	·
O=C1OC(c2ccccc2)=N/C1=C/c1cccc(OC(=O)c2cccs2)c1	39.4*	-16.5	-8.9	1.2	-8.4	-8.8
Cc1cc2cc(CN(Cc3cccs3)S(=O)(=O)c3ccc4c(c3)OCCO4)c(=O)[nH]c2cc1C	-47.0	4.9	-1.6	2.1	-5.8	-16.5
COc1ccc(/C=N/NC(=O)c2ccc[nH]2)cc1	-3.2	17.7	-2.7	-0.3	-6.3	·
COc1ccc(-c2nc3c(C(=O)NCCN(C)C)cccc3c3ccccc23)cc1	39.5*	47.0	·	-2.5	·	37.4
COC1=CC(=O)c2ccccc2C1=O	3.2	-94.5	0.1	-4.7	-5.6	·
O=C(O)c1ccc(NC2=C/C(=N/S(=O)(=O)c3ccccc3)c3ccccc3C2=O)cc1	71.9*	106.9*	0.0	-0.9	-8.0	76.0
O=C(c1ccc(F)cc1)C1CCN(C(=O)c2ccccc2F)CC1	1.9	15.5	-4.1	0.5	-1.7	·
COCCn1c(/C=C/c2ccccc2)nc2ccccc21	-0.2	43.6	2.3	-0.6	-4.9	·
